Bioassay records from PubChem.
Compounds with a hit are over-represented: about 2.6% of the library has one in this group of screens.
V1aR counter = counter-screen for oxytocin receptor agonists: human V1a receptor agonists; P37288; CHO-V1R cells, Fluo-8 calcium fluorescence, agonist mode; 0% DMSO, 100% 3 nM vasopressin; activation, % at 3 µM; actives 0.25% (n = 320,000);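 active means activation above the mean activation of all tested compounds plus 3 SD, per screening run, cut at about 20% in these data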;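 further: signal is peak over basal fluorescence ratio across a 100 second FLIPR read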
OXTR potentiator = potentiators of human oxytocin receptor. P30559. CHO-OTR cells, Fluo-8 calcium fluorescence, potentiator mode; 0% = oxytocin EC15, 100% = EC100. activation, % at 3 µM. actives 0.061% (n = 320,000). AID 2445;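 active means activation above that plate's cutoff, the mean activation of tested compounds plus 3 SD, cut at about 6.6% in these data, passing the limit was not always enough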;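 further: 100% uses oxytocin at 75 nM as the full agonist control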
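Assay system: CHO cell line stably expressing human OTR. Reagent: EC15 oxytocin agonist. Dosing: single dose, 3.0 µM nominal final compound concentration. Timing: compound 6 min at room temperature before oxytocin, 100 s read. Signal: kinetic Fluo-8 calcium fluorescence. Controls: oxytocin EC15 low and EC100 high.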
OX1R antag-1 = blocks the human orexin 1 receptor. actives 1.8% (n = 330,000). inhibition, % at 6.6 µM. OX1R-expressing cells, FRET antagonist read-out. O43613. AID 485270; in the data active means inhibition mostly above about 38%, no sharp cut-off; inactive means mostly below about 40%;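 further: 0% = agonist challenge alone and 100% = reference antagonist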
Target sequence (O43613 whole entry, looked up): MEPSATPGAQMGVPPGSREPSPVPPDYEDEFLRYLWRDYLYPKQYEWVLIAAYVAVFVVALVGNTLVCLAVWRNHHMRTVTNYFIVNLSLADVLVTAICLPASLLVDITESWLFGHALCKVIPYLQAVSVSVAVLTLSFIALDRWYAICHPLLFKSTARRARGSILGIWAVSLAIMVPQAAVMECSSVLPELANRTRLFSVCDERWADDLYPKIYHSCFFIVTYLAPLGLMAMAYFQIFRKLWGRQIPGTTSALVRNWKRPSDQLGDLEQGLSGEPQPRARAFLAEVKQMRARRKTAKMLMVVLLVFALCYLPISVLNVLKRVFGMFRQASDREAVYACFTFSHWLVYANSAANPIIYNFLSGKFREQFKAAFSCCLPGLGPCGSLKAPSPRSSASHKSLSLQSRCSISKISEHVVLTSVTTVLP
OX1R antag-2 = human HCRTR1 antagonism | CHO/OX1R cells, Fluo-8 calcium fluorescence, orexin A | AID 434989 | inhibition, % at 5 µM | actives 0.43% (n = 330,000);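 active means inhibition above its plate's threshold, mean inhibition of all tested compounds on the plate plus 3 SD, cut at about 37% in these data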;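 further: 0% = orexin A challenge wells and 100% = SB-334867-A antagonist wells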
OXTR ag = human OXTR agonism | actives 0.32% (n = 320,000) | AID 2435 | activation, % at 3 µM | CHO-OTR cells, Fluo-8 calcium fluorescence; normalized: DMSO 0%, oxytocin 100% | P30559;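 active means activation above the mean of all tested compounds plus 3 SD, cutoff set per screening run, cut at about 20% in these data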;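 further: peak over basal fluorescence ratio from a 100 s FLIPR kinetic read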
CHO parental Ca = counter-screen: ATP calcium response change in parental CHO cells; parental CHO-K1, ATP-induced calcium, Fluo-8 fluorescence; inhibition, % at 5.6 µM; actives 0.63% (n = 330,000); AID 463079;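 active means inhibition above that plate's mean sample inhibition plus 3 SD, cut at about 26% in these data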;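 further: 0% = ATP-challenged DMSO wells and 100% = DMSO wells without ATP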
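Material: parental CHO cells / Compound: single nominal dose of 5.6 µM per compound / Signal: Fluo-8 fluorescence / Replicates: singlicate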
Active calls of the source: *.

For CC(=O)c1c(C)nc2nonc2c1N the results were V1aR counter 0, OXTR potentiator -12, OX1R antag-1 76*, OX1R antag-2 -1, OXTR ag 0 and CHO parental Ca 8.
For COc1cccc(-c2cc(C(F)(F)F)n3ncc(C(=O)N4CCc5ccccc5C4)c3n2)c1 the results were V1aR counter -1, OXTR potentiator -1, OX1R antag-1 9, OX1R antag-2 -28, OXTR ag -2 and CHO parental Ca -24.
For CC1=NN(C(N)=S)C(=O)C1N=Nc1ccc(C)c(Br)c1 (centres undefined) the results were V1aR counter 3, OXTR potentiator -7, OX1R antag-1 2, OX1R antag-2 0, OXTR ag 2 and CHO parental Ca -2.
Screening O=C(Nc1ccc(C(=O)N2CCC(N3CCOCC3)CC2)cc1)c1ccc(Br)o1 returned V1aR counter 1, OXTR potentiator 0, OX1R antag-1 7, OX1R antag-2 -17, OXTR ag 0 and CHO parental Ca -4.
Screening CC(=O)Nc1ccc(S(=O)(=O)N(Cc2ccccc2)C(C)C)cc1 returned V1aR counter 1, OXTR potentiator -15, OX1R antag-1 43*, OX1R antag-2 -8, OXTR ag -1 and CHO parental Ca 3.
`Cc1nn2c(CN(C(=O)COc3ccccc3)c3ccccc3)nnc2c2ccccc12` gave V1aR counter 2, OXTR potentiator -4, OX1R antag-1 62*, OX1R antag-2 0, OXTR ag 1 and CHO parental Ca -10.
CCOc1ncccc1C(=O)Nc1nnc(C2CC2)s1 was read as V1aR counter 0, OXTR potentiator 3, OX1R antag-1 74*, OX1R antag-2 9, OXTR ag -1 and CHO parental Ca -12.
`CCn1ncc(C2=NOC(C(=O)Nc3cnn(C45CC6CC(CC(C6)C4)C5)c3)C2)c1C` (centres undefined) gave V1aR counter 25*, OXTR potentiator -9, OX1R antag-1 14, OX1R antag-2 -8, OXTR ag 35* and CHO parental Ca 4.
For CCC(=O)NC(Nc1sc2c(c1C(=O)OC)CCCC2)(C(F)(F)F)C(F)(F)F the results were V1aR counter -1, OXTR potentiator -8, OX1R antag-1 27, OX1R antag-2 7, OXTR ag -3 and CHO parental Ca 46*.
For Cc1cn(C2CC3OCC3O2)c(=O)[nH]c1=O (centres undefined) the results were V1aR counter 1, OXTR potentiator -7, OX1R antag-1 11, OX1R antag-2 -3, OXTR ag 0 and CHO parental Ca -12.
For Nc1ccc(-c2c3ccc(=O)cc-3oc3cc(O)ccc23)c(C(=O)O)c1 the results were V1aR counter 206*, OXTR potentiator -13, OX1R antag-1 63*, OX1R antag-2 87*, OXTR ag 167* and CHO parental Ca 58*.
CC(NC(=O)C1CCC1)c1ccccc1 (centres undefined) was read as V1aR counter 0, OXTR potentiator -13, OX1R antag-1 6, OX1R antag-2 -16, OXTR ag 0 and CHO parental Ca -4.
For CC(=O)N1CCc2cc(N=NC3=C(O)CC(C)(C)CC3=O)ccc21 the results were V1aR counter 1, OXTR potentiator 0, OX1R antag-1 56*, OX1R antag-2 -5, OXTR ag 1 and CHO parental Ca 3.
COCCCNC(=O)c1ccc2nc3ccccc3c(=O)n2c1 was read as V1aR counter 0, OXTR potentiator -3, OX1R antag-1 35, OX1R antag-2 -23, OXTR ag 1 and CHO parental Ca -13.
`O=C(NCC(c1ccco1)N1CCCCC1)c1ccc2c(c1)S(=O)(=O)c1ccccc1C2=O` (centres undefined) gave V1aR counter -1, OXTR potentiator -1, OX1R antag-1 63*, OX1R antag-2 -44, OXTR ag -2 and CHO parental Ca -28.
CCN(C(=O)COC(=O)CCC(=O)c1cccs1)c1ccccc1 was read as V1aR counter 1, OXTR potentiator 2, OX1R antag-1 1, OX1R antag-2 -22, OXTR ag 1 and CHO parental Ca -11.
`CCN(CCn1cccn1)C(=O)C1CCC(=O)N(CCc2cccc(F)c2)C1` (centres undefined) gave V1aR counter 8, OXTR potentiator -4, OX1R antag-1 8, OX1R antag-2 -5, OXTR ag 1 and CHO parental Ca -5.
CC(=O)c1ccccc1NS(C)(=O)=O was read as V1aR counter 0, OXTR potentiator -2, OX1R antag-1 5, OX1R antag-2 2, OXTR ag 1 and CHO parental Ca 5.
`Cc1nc2ccccc2c2c1C(=O)NC2=O` gave V1aR counter 2, OXTR potentiator -9, OX1R antag-1 39*, OX1R antag-2 -4, OXTR ag 0 and CHO parental Ca -6.
`Cc1nc(NCCCn2ccnc2)c2ccccc2n1` gave V1aR counter 1, OXTR potentiator -5, OX1R antag-1 5, OX1R antag-2 -2, OXTR ag 0 and CHO parental Ca -12.
For CCCCc1ccc(N/C(N)=N/c2nc(C)cc(C)n2)cc1 the results were V1aR counter 62*, OXTR potentiator -20, OX1R antag-1 24, OX1R antag-2 89*, OXTR ag 58* and CHO parental Ca 70*.
`COc1ccc(NC(=O)C(NC(C)=O)C(=O)Nc2ccc(F)cc2)cc1` (centres undefined) gave V1aR counter 2, OXTR potentiator -14, OX1R antag-1 12, OX1R antag-2 -8, OXTR ag -1 and CHO parental Ca -4.
Nc1cc(S(=O)(=O)Nc2ccccc2Cl)ccc1N1CCCCC1 was read as V1aR counter 7, OXTR potentiator -11, OX1R antag-1 24, OX1R antag-2 45*, OXTR ag 9 and CHO parental Ca 30*.
CC1=C/C(=C(/c2cc(C)c(O)c(Br)c2)c2ccccc2S(=O)(=O)O)C=C(Br)C1=O was read as V1aR counter 1, OXTR potentiator -8, OX1R antag-1 41*, OX1R antag-2 -6, OXTR ag 0 and CHO parental Ca 5.
Screening Cc1oc2cc3oc(=O)c(CCC(=O)NCCN4CCOCC4)c(C)c3cc2c1C returned V1aR counter 5, OXTR potentiator -9, OX1R antag-1 11, OX1R antag-2 -1, OXTR ag 7 and CHO parental Ca -4.
